Assay results reported in PMC5678849 (Kidney International Reports, 2017).
Where two headings read alike, the source gives them in different places. Marks after values point to notes of the source that are not given here.

Legend:
serum P = assay: Serum phosphorus change; format: in vivo, human (Japanese hemodialysis patients with SHPT); details: for serum P, percent change from the baseline at the end of the treatment or withdrawal: mean ± SD
[1] = Plasma etelcalcetide pharmacokinetics, multiple-dose study; format: in vivo, human (Japanese hemodialysis patients with SHPT); details: for AUC(0-t) / Cmax: human, plasma, iv; for AUC(0-t): AUClast
In short: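 Two cohorts of 11 hemodialysis patients with SHPT, randomized 8:3 to drug or placebo. Plasma drug was measured by LC/MS/MS, with samples taken before each dialysis. Per-subject noncompartmental Cmax and AUClast were compared for the day 1 and day 27 injections. Values are geometric mean (95% CI).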

[2] = Antibodies against etelcalcetide, ELISA; format: in vivo, human (Japanese hemodialysis patients with SHPT); details: validated ELISA
[3] = system: serum intact parathyroid hormone (iPTH); assay: Serum iPTH change, multiple-dose study; format: in vivo, human (Japanese hemodialysis patients with SHPT); details: mean ± SD; for serum iPTH, percent change 30 minutes after injection / serum iPTH, percent change from baseline on day 3: multiple-dose study; for serum iPTH, percent change 30 minutes after injection: first injection, n = 8
In short: (§1)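 Blood was drawn before each dialysis, plus serial samples after the day 1 and day 27 injections. Serum iPTH, BAP, TRACP-5b and FGF23 were measured centrally. Data are percent change from baseline, mean ± SD.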

[4] = Plasma etelcalcetide pharmacokinetics, single-dose study; format: in vivo, human (Japanese hemodialysis patients with SHPT); details: human, iv
In short: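 Japanese hemodialysis patients (≥20 y) with SHPT, iPTH ≥ 300 pg/ml and cCa ≥ 9.0 mg/dl, randomized 2:1 to drug or placebo in cohorts of 6. A single i.v. injection (5, 10 or 20 mg) was given via the venous blood line after dialysis. Plasma drug was measured by LC/MS/MS. Cmax and AUClast (to the last quantifiable point before the next hemodialysis) were derived per subject by noncompartmental analysis and reported as mean ± SD.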

[5] = system: serum albumin-corrected calcium (cCa); assay: Serum cCa change, single-dose study; format: in vivo, human (Japanese hemodialysis patients with SHPT); details: mean ± SD, n = 4
In short: (§2)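 Japanese hemodialysis patients with SHPT received a single 5, 10 or 20 mg i.v. injection, or placebo, via the venous blood line after dialysis. Active groups had n = 4; placebo was pooled across cohorts. Serum iPTH, albumin-corrected Ca and P were measured by a central laboratory. Data are percent change from baseline over time, with mean maximum change from baseline, reported descriptively as mean ± SD.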

[6] = system: serum albumin-corrected calcium (cCa); assay: Serum cCa change, multiple-dose study; format: in vivo, human (Japanese hemodialysis patients with SHPT); details: mean ± SD
In short: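 Randomized, double-blind, placebo-controlled, 16 centres. Patients: ≥20 y, hemodialysis 3×/week ≥90 days, iPTH ≥ 300 pg/ml, cCa ≥ 9.0 mg/dl, dialysate Ca ≥2.25 mEq/l. Blood taken before each dialysis; follow-up to day 55. Serum cCa measured centrally; percent change from baseline at day 55 or withdrawal.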

[7] = cited from earlier work
[8] = system: BAP, TRACP-5b, FGF23 serum levels; assay: Serum BAP, TRACP-5b and FGF23, multiple-dose study; format: in vivo, human (Japanese hemodialysis patients with SHPT)
In short: as §1

[9] = Safety and tolerability, single-dose study; format: in vivo, human (Japanese hemodialysis patients with SHPT)
In short: (§3)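 Safety was assessed descriptively from AEs, vital signs, clinical laboratory tests and 12-lead ECGs (centrally analyzed, QTc by Fridericia). Anti-drug antibodies were measured by validated ELISA. Hypocalcemia was defined as cCa < 7.5 mg/dl. Dosing was a single i.v. injection after dialysis (5, 10 or 20 mg), or 2.5 or 5 mg i.v. three times weekly for 4 weeks. Each dose cohort started only after the earlier cohorts met the safety criteria.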

[10] = system: serum intact parathyroid hormone (iPTH); assay: Serum iPTH change, single-dose study; format: in vivo, human (Japanese hemodialysis patients with SHPT); details: for serum iPTH, mean maximum change from the baseline: mean ± SD, n = 4
In short: as §2

[11] = Safety and tolerability, multiple-dose study; format: in vivo, human (Japanese hemodialysis patients with SHPT)
In short: as §3

[12] = 2.5 mg i.v. 3 times weekly for 4 weeks
[13] = 5 mg i.v. 3 times weekly for 4 weeks
[14] = M1, 2.5 mg, n = 7, geometric mean (95% confidence interval)
[15] = M2, 5 mg, n = 8, geometric mean (95% confidence interval)
[16] = 2.5 mg, M1, 2.5 mg i.v. 3 times weekly for 4 weeks, day 1 (first administration), n = 8, mean ± SD
[17] = 5 mg, M2, 5 mg i.v. 3 times weekly for 4 weeks, day 1, n = 8, mean ± SD
[18] = 5 mg, M2, 5 mg i.v. 3 times weekly for 4 weeks, day 27, n = 8, mean ± SD

CC(=O)N[C@H](CSSC[C@H](N)C(=O)O)C(=O)N[C@H](C)C(=O)N[C@H](CCCNC(=N)N)C(=O)N[C@H](CCCNC(=N)N)C(=O)N[C@H](CCCNC(=N)N)C(=O)N[C@H](C)C(=O)N[C@H](CCCNC(=N)N)C(N)=O [etelcalcetide, Etelcalcetide]
serum P, percent change from the baseline at the end of the treatment or withdrawal (serum P; [12]): −14.68% ± 13.38%
serum P, percent change from the baseline at the end of the treatment or withdrawal (serum P; [13]): −13.79% ± 18.18%
serum P versus placebo (serum P; single-dose study, from 4 hours to day 4): remained lower
AUClast ratio day 27/day 1 [1, 14]: 3.05 (2.91–3.19) ^c
Cmax ratio day 27/day 1 [1, 14]: 1.18 (0.86–1.62) ^c
AUClast ratio day 27/day 1 [1, 15]: 3.20 (2.87–3.57) ^c
Cmax ratio day 27/day 1 [1, 15]: 1.09 (0.90–1.32) ^c
AUC(0-t) [1, 16]: 600 ± 133 ng·h/mL
AUC(0-t) ([1]; 2.5 mg, M1, 2.5 mg i.v. 3 times weekly for 4 weeks, day 27 (last administration), n = 7, mean ± SD): 1830 ± 380 ng·h/mL
Cmax [1, 16]: 151 ± 56 ng/mL
AUC(0-t) [1, 17]: 1200 ± 560 ng·h/mL
AUC(0-t) [1, 18]: 3860 ± 1840 ng·h/mL
Cmax [1, 17]: 315 ± 89 ng/mL
Cmax [1, 18]: 356 ± 143 ng/mL
Cmax at week 4 relative to the initial dose ([1]; multiple-dose study): ≤ 1.18 times
mean AUClast following day 27 injection relative to day 1 injection ([1]; multiple-dose study, discussion): approximately 3 times
antietelcalcetide antibodies ([2]; multiple-dose study): No antietelcalcetide antibodies were detected
antietelcalcetide antibodies ([2]; single-dose study): No antietelcalcetide antibodies were detected
serum iPTH, percent change from the baseline at the end of the study or at study withdrawal [3, 12]: −26.25% ± 26.94%
serum iPTH, percent change from the baseline at the end of the study or at study withdrawal [3, 13]: −45.65% ± 20.06%
serum iPTH, percent change 30 minutes after injection ([3]; 2.5 mg i.v.): −41.65% ± 19.36%
serum iPTH, percent change from baseline on day 3 ([3]; 2.5 mg i.v.): −24.25% ± 13.36%
serum iPTH, percent change 30 minutes after injection ([3]; 5 mg i.v.): −58.60% ± 6.47%
serum iPTH, percent change from baseline on day 3 ([3]; 5 mg i.v.): −32.64% ± 18.20%
AUC(0-t) ([4]; 5 mg): 1110 ± 360 ng·h/mL
Cmax ([4]; 5 mg): 236 ± 89 ng/mL
AUC(0-t) ([4]; 10 mg): 2550 ± 110 ng·h/mL
Cmax ([4]; 10 mg): 589 ± 88 ng/mL
AUC(0-t) ([4]; 20 mg): 5460 ± 680 ng·h/mL
Cmax ([4]; 20 mg): 999 ± 135 ng/mL
serum cCa, mean maximum change from the baseline ([5]; single i.v. 5 mg): −7.26% ± 3.48%
serum cCa, mean maximum change from the baseline ([5]; single i.v. 10 mg): −6.79% ± 5.86%
serum cCa, mean maximum change from the baseline ([5]; single i.v. 20 mg): −14.26% ± 6.01%
serum cCa, mean percent change from the baseline at the end of the study or at withdrawal [6, 12]: −7.05% ± 4.60%
serum cCa, mean percent change from the baseline at the end of the study or at withdrawal [6, 13]: −12.75% ± 4.88%
tolerability ([7]; 3-times-weekly 5- and 10-mg doses for 4 weeks, non-Japanese patients): tolerable
tolerability ([7]; single i.v. injection at 5 to 60 mg, non-Japanese SHPT patients): tolerable
tolerability ([7]; single injection of 5 mg, healthy Japanese subjects, ref unpublished data): tolerable
serum FGF23 ([8]; day 29): tended to decrease
serum BAP before hemodialysis ([8]; day 29, etelcalcetide groups): remained unchanged
serum TRACP-5b ([8]; day 29, etelcalcetide groups): a trend toward decreases
serum FGF23 ([8]; day 55): a trend toward a return to baseline levels
serum BAP before hemodialysis ([8]; day 55, etelcalcetide groups): trends toward decreases
serum TRACP-5b ([8]; day 55, etelcalcetide groups): a return to baseline
patients with AEs ([9]; single i.v. 10 mg, 1 patient of 4 (APTT), considered unrelated to treatment): 25.0%
hypocalcemia with cCa < 7.5 mg/dl ([9]; single i.v. 5, 10 or 20 mg): No patients developed hypocalcemia
deaths or serious adverse events ([9]; single-dose study, 5, 10 or 20 mg i.v.): No deaths or serious adverse events (AEs) were reported
serum iPTH, mean maximum change from the baseline ([10]; single i.v. 5 mg): −50.43% ± 12.63%
serum iPTH, mean maximum change from the baseline ([10]; single i.v. 10 mg): −69.26% ± 11.35%
serum iPTH, percent change from the baseline ([10]; single i.v. 20 mg, at 56 hours): approximately −30%
patients with AEs ([11]; 2.5 mg i.v. 3 times weekly for 4 weeks, 7 patients of 8): 87.5%
serious AE ([11]; 2.5 mg i.v. 3 times weekly, relationship to treatment not ruled out): cardiopulmonary arrest
serious AE ([11]; 5 mg i.v. 3 times weekly): no serious AE was reported
patients with AEs ([11]; 5 mg i.v. 3 times weekly for 4 weeks, 3 patients of 8): 37.5%
deaths ([11]; multiple-dose study): No deaths occurred
hypocalcemia with serum cCa < 7.5 mg/dl ([11]; multiple-dose study, 2.5 or 5 mg i.v. 3 times weekly for 4 weeks): No patients experienced hypocalcemia
